Experiments:
[1] = test system: Mus musculus; test: Ability of intravenously administered compound to prevent seizures, induced by NMDLA (500 mg/kg sc) in mice, in the presence of 60 mg/kg of warfarin; format: functional; conditions: route intravenous
Method in brief: (§1)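 Swiss Webster mice; seizures induced by N-methyl-D,L-aspartate 500 mg/kg sc. Test compound given iv 15 min before NMDLA. Where warfarin is used, it is given iv 15 min before the test compound.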

[2] = target: Albumin (Homo sapiens, UniProt P02768); test: Human serum albumin index was measured by retention time on an HPLC column containing human albumin
Albumin, sequence (P02768 whole entry): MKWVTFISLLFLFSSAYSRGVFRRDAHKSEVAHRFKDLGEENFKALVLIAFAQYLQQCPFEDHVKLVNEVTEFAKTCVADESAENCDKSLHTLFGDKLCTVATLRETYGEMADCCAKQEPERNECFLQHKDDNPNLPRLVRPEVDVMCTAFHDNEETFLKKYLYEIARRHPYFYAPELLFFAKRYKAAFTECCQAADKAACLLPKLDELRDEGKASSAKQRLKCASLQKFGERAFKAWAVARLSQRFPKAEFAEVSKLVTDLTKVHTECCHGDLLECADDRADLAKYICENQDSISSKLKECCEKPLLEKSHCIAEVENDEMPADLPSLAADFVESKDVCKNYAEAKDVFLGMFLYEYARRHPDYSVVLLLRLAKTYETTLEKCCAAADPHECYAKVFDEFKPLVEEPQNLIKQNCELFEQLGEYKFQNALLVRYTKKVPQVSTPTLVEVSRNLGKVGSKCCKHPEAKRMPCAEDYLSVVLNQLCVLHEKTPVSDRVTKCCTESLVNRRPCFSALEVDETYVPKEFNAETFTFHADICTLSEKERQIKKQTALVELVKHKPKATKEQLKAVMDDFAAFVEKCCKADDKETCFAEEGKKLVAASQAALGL
Method in brief: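 HPLC on a column containing human serum albumin. Retention volume of each compound is divided by that of a reference standard and normalized so the standard equals 100.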

[3] = test system: Mus musculus; test: Ability of intravenously administered compound to prevent seizures, induced by NMDLA (500 mg/kg sc) in mice, in the presence of 100 mg/kg of warfarin; format: functional; conditions: route intravenous; method in brief: as §1
[4] = organism: Rattus norvegicus; test: Clearance into cortex from rat plasma or PBS; format: ADME, organism-based; conditions: in vivo
Method in brief: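 Rat in situ brain perfusion (Takasato method, Gratton modifications). Compound is dissolved in phosphate-buffered saline and perfused 10 s, or dissolved in rat plasma and perfused 60 s. Drug in cortex is measured and clearance from the perfusate into cortex is calculated (mL s⁻¹ g⁻¹ × 10⁴). Mean with SEM, n = 4.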

[5] = test system: Mus musculus; test: Ability of intravenously administered compound to prevent seizures, induced by NMDLA (500 mg/kg sc) in mice; format: functional; method in brief: as §1
[6] = test system: Mus musculus; test: Anticonvulsant activity measured by its ability to protect against audiogenic seizure in DBA/2 mice when dosed intraperitoneally 30 min prior to seizure induction.; format: functional; conditions: ip
Method in brief: (§2)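 DBA/2 mice, compound dosed intraperitoneally 30 min before induction of audiogenic seizures. Reported as ED50 (mg/kg and μmol/kg) or as number protected/number tested at a single dose. For some compounds the test was run 10 min after dosing.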

[7] = Partition coefficient (logP); format: physicochemical; conditions: octanol/water
Method in brief: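 Octanol/pH 7.4 buffer partition; values were either measured or calculated from tables of π values.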

[8] = target: Glutamate NMDA receptor (Rattus norvegicus) (UniProt P35439+Q00959+Q00960+Q00961+Q62645+Q8VHN2+Q9R1M7); test: Protein binding index(PBI) reflects the relative displacement of [3H]glycine from rat cortical membranes in the presence and absence of 0.2% human serum albumin; format: cell membranes; conditions: Membrane
Method in brief: (§3)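 [³H]glycine displacement from rat cortical membranes, with and without 0.2% (w/v) human serum albumin. Separation by centrifugation. Index = IC50 with albumin / IC50 without albumin.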

[9] = test system: Mus musculus; test: Anti convulsant activity of compound was measured by its ability to protect against audiogenic seizure in DBA/2 mice when dosed intraperitoneally 30 min prior to seizure induction.; format: functional; conditions: ip; method in brief: as §2
[10] = protein binding index(PBI) is the ratio of binding affinities for the displacement of [3H]- glycine from rat cortical membranes in the presence and absence of 0.2% human serum albumin; format: cell membranes; conditions: Membrane; method in brief: as §3

SMILES	ED50 [1]	HSAI [2]	ED50 [3]	Cortex_Clearance [4]	ED50 [5]	ED50 [6]	logP [7]	PBI [8]	ED50 [9]	PBI [10]
O=c1[nH]c2cc(Cl)ccc2c(O)c1-c1cccc(Oc2ccccc2)c1	1.9 mg/kg	100	0.64 mg/kg	0 ml s-1 (10e4*g)-1	3.6 mg/kg	0.88 mg/kg	2.9	94		
O=c1[nH]c2cc(Cl)ccc2c(O)c1-c1ccccc1		10					1.6		4.5 mg/kg	37
